High-throughput results: PubChem, several laboratories
KCC2 mod: KCC2 cotransporter modulators, thallium flux, primary screen, cell-based, HEK293 KCC2, FluoZin-2 fluorescence, MLSMR; Solute carrier family 12 member 5 (Homo sapiens), Q9H2X9; B-score of Tl+ flux slope (higher = more flux/activation; lower = inhibition) at 10 µM; KCC2 cells, thallium flux FluoZin-2 fluorescence; AID 1456, 2008; 190,000 compounds, 2.2% hits;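 active = thallium flux slope and its plate-corrected score both differing from the plate sample mean at a set confidence after two filtering rounds, in either direction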;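 also: slope of fluorescence scaled to starting intensity during 10 to 20 s after thallium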
Dynein transport: inhibitors of GR-EGFP nuclear translocation, primary screen, dynein cargo transport inhibitor project, imaging, high-content, 3617.4 mouse cells; test concentration mostly 20 µM; stimulated with dexamethasone, 1 µM; hits give low values; z-score, hits read low; 220,000 compounds, 0.47% hits;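 active = plate z-score of nuclear minus cytoplasmic receptor signal below a set negative limit, without overly bright fluorescence or cell loss, cut at about -3.5 in these data, passing the limit was not always enough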;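 also: z-score of nuclear minus cytoplasmic ring GR-EGFP intensity difference per well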
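Buffer or medium: tetracycline-free induction medium containing charcoal-stripped FBS / Reagent: dexamethasone agonist, 1.0 µM final, for 30 min / Technique: automated 10x imaging of fixed Hoechst-stained cells / Times: induction 48 h, compound 1 h, agonist 30 min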
pCIP destab: p/CIP-EGFP fusion destabilizers, primary screen, fluorescence, F442A cells; 16 h; decrease of EGFP signal, % at 10 µM; 290,000 compounds, 0.01% hits; AID 1984, 2009;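 active = EGFP signal decrease of at least 30% at 10 µM or well 3 SD below plate mean, unless failing retest; inactive = the rest, including hits failing retest or dose response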
V-ATPase pHluor: regulators of yeast V-ATPase proton pumping, primary screen, pHLuorin cytosolic pH fluorescence | S. cerevisiae | response, % at 10 µM | 350,000 compounds, 0.37% hits | AID 504577, 2011; in the data active = response mostly above about 7.3%, no sharp cut-off; inactive = mostly below about 5.4%; also: actives read high
ABCB6 inh 2: ABCB6 transporter inhibitors, primary screen, K562-ABCB6 cells, flow cytometry, MLPCN library; ATP-binding cassette sub-family B member 6 (Homo sapiens), Q9NP58; K562-ABCB6 porphyrin accumulation, 1 h; hits give low values; fluorescence ratio to DMSO, % at 10 µM; 360,000 compounds, 0.19% hits; AID 602162, 2011;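 active = fluorescence ratio to DMSO below 75%, the collection mean minus 3 SD; inconclusive = too few cells collected in the well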;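 also: signal is porphyrin accumulated inside mitochondria; lower ratio means ABCB6 inhibition with less porphyrin fluorescence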
KCC2 sec1: KCC2 modulators in sodium-free buffer, confirmation, cell-based, HEK293 KCC2, thallium flux, secondary assay | FluoZin2 fluorescence; hits give high values | 3,700 compounds, 15% hits | AID 1713, 2009 | normalised thallium flux (F/F0 slope) at 10 µM | shares compounds with KCC2 mod;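 active = thallium flux slope above the same plate's solvent-only control mean plus 3 SD; inconclusive = the two replicate wells disagree; inactive = no significant difference from solvent-only control wells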
KCC2 bumet counter: thallium flux persisting under bumetanide in KCC2 cells, confirmation, counter-screen for KCC2 modulator project, cell-based, HEK293 KCC2, FluoZin2, secondary assay 3; AID 1714, 2009; HEK293-KCC2 + bumetanide/ouabain; hits give high values; 3,700 compounds, 49% hits; shares compounds with KCC2 mod; normalized thallium flux at 10 µM;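 active = thallium entry rate above the same plate's blocked-transporter control wells by more than 3 SD; inconclusive = the two repeat wells disagree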;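 also: raw slope of fluorescence over initial fluorescence between 10 and 20 s after thallium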
KCC2 secondary2: KCC2 modulators without ouabain present, confirmation, cell-based, HEK293 KCC2, thallium flux, FluoZin2, secondary assay 2. thallium flux FluoZin2 fluorescence; actives lie on both sides; F/F0 rise rate, 10–20 s post-thallium. 3,700 compounds, 23% hits. shares compounds with KCC2 mod. AID 1715, 2009. normalized thallium flux at 10 µM;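 active = thallium flux slope more than 3 SD above or below the plate's solvent-only control mean, mostly below; inconclusive = the two repeat wells disagreed; inactive = no significant shift from solvent-only controls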
HEK counter1: thallium flux modulation in parental HEK cells, confirmation, counter-screen for KCC2 modulator project, cell-based, counterscreen 1; 3,700 compounds, 46% hits; shares compounds with KCC2 mod; AID 1716, 2009; HEK293 parental cells, thallium flux FluoZin2, ouabain; baseline-ratio fluorescence slope, 10–20 s after thallium; thallium flux rate (normalised fluorescence) at 10 µM;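 active = thallium flux rate significantly above the same plate's solvent-only control wells, beyond their mean plus 3 SD; inconclusive = the two replicate wells gave conflicting results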
KCC2 ouabain: KCC2 inhibitors and activators, ouabain retest, confirmation, HEK-KCC2 cells. HEK293-KCC2, thallium flux FluoZin2 fluorescence; bidirectional: low = inhibitor, high = activator. AID 1717, 2009. raw Tl+ flux slope (below DMSO = inhibition, above = activation) at 10 µM. 3,700 compounds, 48% hits. shares compounds with KCC2 mod;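 active = thallium flux slope beyond 3 SD from same-plate DMSO control mean in most replicates, usually higher, sometimes lower; inconclusive = repeat tests gave conflicting results; inactive = no significant difference from controls in most replicates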;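 also: slope of initial-normalized fluorescence between seconds 10 and 20 after thallium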
HEK293 Tl flux2: native HEK Tl+ uptake effects, second counter-screen – HEK cells, counterscreen 2, counter-screen for KCC2 modulator project, confirmation. shares compounds with KCC2 mod. HEK293 parental, thallium flux FluoZin-2 fluorescence slope. thallium flux slope at 10 µM. 3,700 compounds, 33% hits. AID 1718, 2009;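 active = thallium flux slope above the same plate's solvent-control mean plus 3 SD in both duplicate wells; inconclusive = duplicate wells that disagreed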;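 also: run without ouabain in cells lacking the KCC2 cotransporter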
Each line names hits and unclear results; the compound was inactive in the other large screens (follow-up assays come after a bar, where shown). This is one part of a sample in which hits are shown more often than they occur.

O=C(C1CCC(CNc2nc(=S)[nH]c3ccccc23)CC1)N1CCN(c2ccc(F)cc2)CC1 (stereo not given)	KCC2 mod -7.5 | KCC2 sec1 inactive | KCC2 bumet counter inactive | KCC2 secondary2 0.022 | HEK counter1 0.006 | KCC2 ouabain 0.01 | HEK293 Tl flux2 inactive
C/C(N)=C(/C#N)C(=O)CSc1nnc(Nc2cccc(C)c2C)s1	none
COc1cccc(CNC(=O)c2ccccc2SCC(=O)N2CCCC2)c1	none (no result: KCC2 mod, Dynein transport, pCIP destab)
Cc1ccccc1-c1cc2nc(Oc3cccc(F)c3)n(C)c(=O)c2s1	none (no result: KCC2 mod, Dynein transport, pCIP destab, V-ATPase pHluor)
COc1ccc(NC2=NC(=S)N(c3cccc(C)c3)C23CCCCC3)cc1	KCC2 mod 7.3 | KCC2 sec1 inactive | KCC2 bumet counter 0.016 | KCC2 secondary2 inactive | HEK counter1 0.011 | KCC2 ouabain inconclusive | HEK293 Tl flux2 inactive
CCOc1ccc(C(=O)NC(=S)N2CCN(c3ccc(C(F)(F)F)cc3[N+](=O)[O-])CC2)cc1	none
CCCn1nnc(NC(=O)c2ccc(F)cc2)n1	KCC2 mod -4.1 | KCC2 sec1 inconclusive | KCC2 bumet counter inconclusive | KCC2 secondary2 inactive | HEK counter1 inactive | KCC2 ouabain inactive | HEK293 Tl flux2 inactive
CCCCc1ccc(-n2c(Cc3cccs3)n[nH]c2=S)cc1	KCC2 mod 58.4 | KCC2 sec1 inactive | KCC2 bumet counter 0.0968 | KCC2 secondary2 0.0633 | HEK counter1 0.0799 | KCC2 ouabain 0.0525 | HEK293 Tl flux2 0.0668
O=[N+]([O-])c1ccc(CS(=O)c2ccccc2)cc1 (stereo not given)	none (no result: KCC2 mod, Dynein transport, pCIP destab)
O=C(O)CCCN1C(=O)/C(=C\c2ccco2)SC1=S	none
CCc1ccc(Nc2nnc(SCC(=O)NCCN3C(=O)CSC3=O)s2)cc1	KCC2 mod -3.7 | KCC2 sec1 inactive | KCC2 bumet counter inactive | KCC2 secondary2 inactive | HEK counter1 inactive | KCC2 ouabain inconclusive | HEK293 Tl flux2 inactive
Cc1ccc(NC(=S)N2CCN(Cc3ccccc3)CC2)cc1	none
CCn1nnnc1SCC(=O)Nc1nc(-c2cccs2)cs1	KCC2 mod -4.1 | KCC2 sec1 inactive | KCC2 bumet counter inactive | KCC2 secondary2 inconclusive | HEK counter1 inactive | KCC2 ouabain 0.014 | HEK293 Tl flux2 inactive
CC1(C)CC2(CCO1)C(Nc1ccccc1)=NC(=S)N2c1ccccc1 (stereo not given)	KCC2 mod 14 (no result: V-ATPase pHluor, ABCB6 inh 2) | KCC2 sec1 0.014 | KCC2 bumet counter 0.034 | KCC2 secondary2 inactive | HEK counter1 0.021 | KCC2 ouabain inactive | HEK293 Tl flux2 0.014
C/C(=N\NC(=S)NCc1ccccc1)c1ccc(C(C)(C)C)cc1	none
O=C(NC(=S)Nc1ccc(N2CCOCC2)cc1)c1cccs1	KCC2 mod 3.1 | KCC2 sec1 inactive | KCC2 bumet counter 0.033 | KCC2 secondary2 inactive | HEK counter1 inconclusive | KCC2 ouabain inactive | HEK293 Tl flux2 inactive
Cc1ccccc1Cn1c(O)c(N=NC(=S)Nc2ccccc2F)c2ccccc21	KCC2 mod 9.6 | KCC2 sec1 inconclusive | KCC2 bumet counter 0.025 | KCC2 secondary2 inactive | HEK counter1 inconclusive | KCC2 ouabain inconclusive | HEK293 Tl flux2 inconclusive
S=c1[nH]nc(-c2ccc(Br)cc2)n1Cc1ccco1	none (no result: KCC2 mod) | KCC2 sec1 inactive | KCC2 bumet counter 0.016 | KCC2 secondary2 inactive | HEK counter1 0.015 | KCC2 ouabain inconclusive | HEK293 Tl flux2 0.014
O=C(Nc1ccc2ccccc2c1)C(=O)C1C(=O)Nc2ccccc21 (stereo not given)	KCC2 mod 25.1 (no result: V-ATPase pHluor, ABCB6 inh 2) | KCC2 sec1 inconclusive | KCC2 bumet counter 0.0225 | KCC2 secondary2 inconclusive | HEK counter1 0.0176 | KCC2 ouabain inactive | HEK293 Tl flux2 0.0174
Cc1ccccc1NC(=S)NNc1ncc(C(F)(F)F)cc1Cl	none
CC(=O)[C@H]1CC[C@H]2[C@@H]3C=CC4=CC(=O)CC[C@@]4(C)[C@@H]3CC[C@]12C	none (no result: KCC2 mod, Dynein transport, pCIP destab)
C=CCc1ccc(OCCOCCOc2ccc(C)cc2[N+](=O)[O-])c(OC)c1	none
CCCCOn1c(C)c(C(=O)OCC)c2c3no[n+]([O-])c3ccc21	none
CC1(C(=O)NS(=O)(=O)C2CC2)CCCN(C(=O)c2cccc(Cl)c2)C1 (stereo not given)	none (no result: KCC2 mod, Dynein transport, pCIP destab, V-ATPase pHluor)
COC(=O)c1ccc(C(C(=O)NC2CCCCC2)N(Cc2ccc(F)cc2)C(=O)Cc2cccs2)cc1 (stereo not given)	none
Cc1ccc(Cc2cnc(N3C(=N)SC(C)C3=O)s2)cc1 (stereo not given)	KCC2 mod 11 | KCC2 sec1 inactive | KCC2 bumet counter 0.03 | KCC2 secondary2 inactive | HEK counter1 0.018 | KCC2 ouabain 0.03 | HEK293 Tl flux2 inactive
Cc1ccc(C(=O)O[C@H](C(=O)O)[C@H](OC(=O)c2ccc(C)cc2)C(=O)O)cc1	none (no result: KCC2 mod, Dynein transport)
O=C(Nc1nc(SCc2ccc(F)cc2)ns1)c1ccco1	KCC2 mod -3.7 | KCC2 sec1 inactive | KCC2 bumet counter inconclusive | KCC2 secondary2 0.021 | HEK counter1 inconclusive | KCC2 ouabain 0.012 | HEK293 Tl flux2 inactive
O=C1CC(O)(C(F)(F)F)Oc2c1ccc1ccccc21 (stereo not given)	KCC2 mod 46 | KCC2 sec1 inactive | KCC2 bumet counter 0.077 | KCC2 secondary2 0.065 | HEK counter1 0.059 | KCC2 ouabain 0.067 | HEK293 Tl flux2 0.061
C[C@H](CO)N1C[C@H](C)[C@H](CN(C)C(=O)Nc2ccnc(N3CCOCC3)c2)OCc2cnnn2CCCC1=O	none (no result: KCC2 mod, Dynein transport, pCIP destab)
C/C(=N\NC(=S)NCc1ccccc1)c1ccco1	KCC2 mod 13 | KCC2 sec1 inactive | KCC2 bumet counter 0.0188 | KCC2 secondary2 inactive | HEK counter1 inconclusive | KCC2 ouabain 0.0288 | HEK293 Tl flux2 inactive
